OPRM1-OPRD1 ag: agonists of OPRM1-OPRD1 heterodimerization, primary screen, cell-based, luminescence. Mu-type opioid receptor (Homo sapiens) + Delta-type opioid receptor (Homo sapiens), …. cells. activation, % at 9.3 µM. 340,000 compounds, 0.3% hits; in the data active = activation above about 18%;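 note: 0% = vehicle-treated cells and 100% = reference agonist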
MOR-DOR inv ag: inverse agonists of MOR-DOR heterodimerization, primary screen, cell-based, luminescence; Mu-type opioid receptor (Homo sapiens) + Delta-type opioid receptor (Homo sapiens), …; cell-based MOR-DOR heterodimer luminescence, inverse agonism; inhibition, % at 9.3 µM; 340,000 compounds, 0.21% hits; in the data active = inhibition above about 22%, passing the limit was not always enough;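 note: 0% = cells with DMSO and 100% = wells without cells with DMSO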
MC4R barr agon: MC4R agonists recruiting beta-arrestin, primary screen, cell-based, luminescence, agonist arm of biased-ligand search; U2OS MC4R beta-arrestin complementation; percent of melanotan II response, DMSO zero; activation, % at 8.9 µM; 360,000 compounds, 0.98% hits; AID 540308, 2011;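 active = activation above a per-plate cutoff, the mean activation of sample wells on that plate plus 3 SD, cut at about 8% in these data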
Target sequence (P32245 whole entry, looked up): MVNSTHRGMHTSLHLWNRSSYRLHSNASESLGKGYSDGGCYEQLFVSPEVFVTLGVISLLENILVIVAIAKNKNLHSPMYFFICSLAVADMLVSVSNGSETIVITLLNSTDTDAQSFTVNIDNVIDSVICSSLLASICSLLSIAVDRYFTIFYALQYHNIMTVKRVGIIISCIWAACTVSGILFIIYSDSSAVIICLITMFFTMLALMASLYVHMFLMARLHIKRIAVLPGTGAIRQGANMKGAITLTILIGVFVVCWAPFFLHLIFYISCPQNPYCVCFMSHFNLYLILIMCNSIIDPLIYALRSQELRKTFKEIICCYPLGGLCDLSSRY
MC4R antagonist: MC4R antagonists of cAMP signaling, primary screen, cell-based, TR-FRET, antagonist arm of biased-ligand search; Melanocortin receptor 4 (Homo sapiens), P32245; MC4R-expressing cells, MTII-stimulated cAMP, LANCE TR-FRET; inhibition, % at 6.5 µM; 360,000 compounds, 0.48% hits; AID 540295, 2011;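 active = inhibition above its plate's cutoff, the mean of tested wells on that plate plus 3 SD, cut at about 29% in these data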;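 note: 0% = Melanotan II alone and 100% = Melanotan II plus saturating MCL0020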
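Material: U2OS-MC4R stable cell line | Reagent: Melanotan II challenge after compound preincubation | Doses: One concentration, 6.5 µM nominal | Incubation: 30-min compound preincubation, 1-h Melanotan II challenge, 1-h detection, room temperature | Signal: TR-FRET cAMP assay | Replicates: One well per compound, no replicates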
HTR5A inv ctr: HTR5A inverse agonists in luminescence cell assay, primary screen, counter-screen for OPRM1-OPRD1 heterodimer inverse agonist project, full-deck HTS; HTR5A cell line, inverse agonism; 340,000 compounds, 0.083% hits; 5-hydroxytryptamine receptor 5A (Homo sapiens), P47898; inhibition, % at 9.3 µM; AID 504634, 2011; in the data active = inhibition mostly above about 23%, no sharp cut-off; inactive = mostly below about 18%;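 note: 0% = cells with DMSO and 100% = no-cell wells with DMSO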
Target sequence (P47898 whole entry, looked up): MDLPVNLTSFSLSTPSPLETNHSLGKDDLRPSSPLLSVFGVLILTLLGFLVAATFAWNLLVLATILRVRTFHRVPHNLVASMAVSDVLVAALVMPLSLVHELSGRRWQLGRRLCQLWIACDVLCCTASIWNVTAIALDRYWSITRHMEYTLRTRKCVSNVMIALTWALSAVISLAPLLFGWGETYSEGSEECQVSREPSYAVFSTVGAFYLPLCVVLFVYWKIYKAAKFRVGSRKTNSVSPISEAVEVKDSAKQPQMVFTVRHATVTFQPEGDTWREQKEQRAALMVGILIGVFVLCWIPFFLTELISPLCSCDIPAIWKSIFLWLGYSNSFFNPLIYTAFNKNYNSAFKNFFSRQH
HTR5A ag ctr: HTR5A agonists in luminescence cell assay, primary screen, counter-screen for OPRM1-OPRD1 heterodimer agonist project, full-deck HTS; cell-based; 5-hydroxytryptamine receptor 5A (Homo sapiens), P47898; activation, % at 9.3 µM; 340,000 compounds, 0.61% hits; in the data active = activation mostly above about 9.5%, no sharp cut-off; inactive = mostly below about 7.6%;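 note: 0% = cells with vehicle only and 100% = reference agonist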
MC4R barr conf: MC4R beta-arrestin agonists, retest, confirmation, cell-based, luminescence, U2OS. shares compounds with MC4R barr agon. AID 602192, 2012. U2OS MC4R beta-arrestin recruitment; scaled DMSO 0%, Melanotan II 100%. 2,400 compounds, 31% hits. activation, % at 8.9 µM;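 active = mean activation across replicates above the hit cutoff set in the earlier primary screen, cut at about 8% in these data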
MOR-DOR barr ag: agonists of MOR-DOR heterodimerization, counter-screen for MC4R biased agonist project, cell-based, luminescence; 2,400 compounds, 5.8% hits; shares compounds with MC4R barr agon; activation, % at 9.2 µM; U2OS PathHunter beta-arrestin, beta-gal luminescence; percent of deltorphin B response, DMSO zero;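 active = mean activation across replicates exceeds the hit threshold derived in the earlier primary screen, cut at about 18% in these data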;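 note: 100% = deltorphin B at 0.9 µM final and 0% = DMSO alone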
* hit, by the source's call. The list is not random: actives were taken first. Their share in the collection is about 2.4%.

Screening O=C(CCSc1nnc2ccc3ccccc3n12)Nc1ccc(F)cc1 returned OPRM1-OPRD1 ag 2, MOR-DOR inv ag -12, MC4R barr agon 39*, MC4R antagonist 8, HTR5A inv ctr -10, HTR5A ag ctr -1, MC4R barr conf 4 and MOR-DOR barr ag 8.
Screening Cc1cc(C)cc(NC(=O)Cc2ccc(-n3cccc3)cc2)c1 returned OPRM1-OPRD1 ag 4, MOR-DOR inv ag -23, MC4R barr agon 9.7*, MC4R antagonist 9, HTR5A inv ctr -29, HTR5A ag ctr 8, MC4R barr conf 2 and MOR-DOR barr ag 4.
Screening Cc1cc(C(=O)NNc2ccccc2F)no1 returned OPRM1-OPRD1 ag -4, MOR-DOR inv ag 20, MC4R barr agon 1, MC4R antagonist 5, HTR5A inv ctr -38 and HTR5A ag ctr -3.
Screening C=CCc1cc(/C=N\NC(=O)CSc2nnc(CCCc3ccc(OC)c(C)c3)o2)cc(OC)c1O returned OPRM1-OPRD1 ag -2, MOR-DOR inv ag 10, MC4R barr agon 23*, MC4R antagonist 4, HTR5A inv ctr -4, HTR5A ag ctr 0, MC4R barr conf 0 and MOR-DOR barr ag 4.
For Cc1cccc(OCc2nnc(SCC(=O)Nc3sc(C)c(C)c3C#N)n2C)c1 the results were OPRM1-OPRD1 ag 8, MOR-DOR inv ag -45, MC4R barr agon 17*, MC4R antagonist -2, HTR5A inv ctr -32, HTR5A ag ctr 12, MC4R barr conf 2 and MOR-DOR barr ag 6.
Cc1ccc(NC(=O)c2ccc(S(=O)(=O)N3CCC(C)CC3)cc2)cc1 was read as OPRM1-OPRD1 ag 5, MOR-DOR inv ag -24, MC4R barr agon 11*, MC4R antagonist 10, HTR5A inv ctr -27, HTR5A ag ctr 6, MC4R barr conf 1 and MOR-DOR barr ag 4.
`C=CCn1c(SCC(=O)Nc2ncc(Cc3ccc(C)c(Cl)c3)s2)nnc1-c1ccncc1` gave OPRM1-OPRD1 ag -2, MOR-DOR inv ag 12, MC4R barr agon 30*, MC4R antagonist 4, HTR5A inv ctr -7, HTR5A ag ctr -1, MC4R barr conf 16* and MOR-DOR barr ag 3.
For Cc1[nH][nH]c(=O)c1C(c1c(C)[nH][nH]c1=O)c1cn(Cc2ccc(Cl)c(Cl)c2)c2ccccc12 the results were OPRM1-OPRD1 ag -6, MOR-DOR inv ag 33, MC4R barr agon -5, MC4R antagonist -38, HTR5A inv ctr -30 and HTR5A ag ctr 1.
For CC1CCC(C(C)C)C(OC(=O)C[n+]2cc(-c3ccc(Cl)cc3)n3c2CCC3)C1 (stereo unspecified) the results were OPRM1-OPRD1 ag -1, MOR-DOR inv ag 4, MC4R barr agon 17*, MC4R antagonist 14, HTR5A inv ctr -9, HTR5A ag ctr 8, MC4R barr conf 4 and MOR-DOR barr ag 4.
For Clc1ccc(-c2nnc(-c3ccc(Br)cc3)c(N3CCSCC3)n2)cc1 the results were OPRM1-OPRD1 ag 0, MOR-DOR inv ag 2, MC4R barr agon -2, MC4R antagonist 6, HTR5A inv ctr 13 and HTR5A ag ctr 4.
`COc1ccc(NC(=S)N/N=C/c2ccc(F)c(F)c2)cc1` gave OPRM1-OPRD1 ag 7, MOR-DOR inv ag -35, MC4R barr agon 14*, MC4R antagonist 12, HTR5A inv ctr -10, HTR5A ag ctr 0, MC4R barr conf 3 and MOR-DOR barr ag 7.
COc1ccc(/C=C/C(=O)NCc2c(C)nn(C)c2C)cc1COc1ccc(Br)cc1 was read as OPRM1-OPRD1 ag 2, MOR-DOR inv ag -12, MC4R barr agon 12*, MC4R antagonist -4, HTR5A inv ctr -18, HTR5A ag ctr 3, MC4R barr conf 1 and MOR-DOR barr ag 3.
COCCCN1CCN(C2Cc3ccccc3Sc3ccc(Cl)cc32)CC1 (stereo unspecified) was read as OPRM1-OPRD1 ag 7, MOR-DOR inv ag -37, MC4R barr agon 13*, MC4R antagonist 3, HTR5A inv ctr 5, HTR5A ag ctr 5, MC4R barr conf 1 and MOR-DOR barr ag 11.
Screening CCC(=O)Oc1ccc(C(=O)Nc2ccccc2C(=O)NCC(C)C)cc1 returned OPRM1-OPRD1 ag -1, MOR-DOR inv ag 6, MC4R barr agon -3, MC4R antagonist 0, HTR5A inv ctr 5 and HTR5A ag ctr 0.
CC(C)CC1Nc2ncnc(N3CCN(c4ccccc4)CC3)c2N(Cc2ccccc2)C1=O (stereo unspecified) was read as OPRM1-OPRD1 ag 0, MOR-DOR inv ag -1, MC4R barr agon -1, MC4R antagonist 3, HTR5A inv ctr -3 and HTR5A ag ctr 1.
For CCSc1nnc(NC(=O)c2csc3c2CCCC3)s1 the results were OPRM1-OPRD1 ag 10, MOR-DOR inv ag -53, MC4R barr agon 15*, MC4R antagonist 0, HTR5A inv ctr 26, HTR5A ag ctr -3, MC4R barr conf 27* and MOR-DOR barr ag 15.
`CCOC(=O)[C@H]1[C@H]2COc3ccc(Br)cc3[C@@H]2N2C(=O)c3ccc(Cl)cc3NC(=O)[C@@]12C` gave OPRM1-OPRD1 ag 1, MOR-DOR inv ag -7, MC4R barr agon 2, MC4R antagonist 10, HTR5A inv ctr -5 and HTR5A ag ctr 2.
Screening CCC1Sc2ccc(S(=O)(=O)CCC(=O)Nc3ccc(OC(F)(F)F)cc3)cc2NC1=O (stereo unspecified) returned OPRM1-OPRD1 ag -1, MOR-DOR inv ag 6, MC4R barr agon 5, MC4R antagonist 18, HTR5A inv ctr 12 and HTR5A ag ctr 3.
Screening Cc1ccc(C(=O)C2=C(O)C(=O)N(Cc3cccnc3)C2c2ccc(OC(C)C)cc2)o1 (stereo unspecified) returned OPRM1-OPRD1 ag -6, MOR-DOR inv ag 19, MC4R barr agon -2, MC4R antagonist 1, HTR5A inv ctr -14 and HTR5A ag ctr 2.
CCOC(=O)c1nc(C)c(C(C)=O)s1 was read as OPRM1-OPRD1 ag -1, MOR-DOR inv ag 6, MC4R barr agon -2, MC4R antagonist 1, HTR5A inv ctr 1 and HTR5A ag ctr 0.
For CC(C)NS(=O)(=O)c1ccc(NC(=O)C(C)OC(=O)C2CCC2)cc1 (stereo unspecified) the results were OPRM1-OPRD1 ag -3, MOR-DOR inv ag 12, MC4R barr agon -2, MC4R antagonist -8, HTR5A inv ctr 12 and HTR5A ag ctr 6.

Source: PubChem BioAssay (The Scripps Research Institute Molecular Screening Center)
